Assay results of several laboratories.
Lines come from different studies, so protocols differ.
Matrix: plasma

`COCCOc1cnc2ccn([C@H](C)c3nnc4c(F)cc(-c5cnn(C)c5)cn34)c(=O)c2c1` gave a half-life of 8.3 h (human; oral, 200 mg, multiple doses, once daily, patients).
The half-life of `CO[C@@H]1[C@H](OC(=O)N2CC(CCN3CCOCC3)C2)CC[C@]2(CO2)[C@H]1[C@@]1(C)O[C@@H]1CC=C(C)C` is reported as 0.72 h (human; subcutaneous, 1.2 mg, single dose, healthy volunteers).
With `CO[C@H]1CC[C@H](N2C(=O)CNc3ncc(-c4ccc(C(C)(C)O)nc4)nc32)CC1` the half-life was 5.57 h (human; oral, 30 mg, patients).
For `C#C[C@]1(COP(=O)(O)OP(=O)(O)OP(=O)(O)O)O[C@@H](n2cnc3c(N)nc(F)nc32)C[C@@H]1O`, the half-life was 118 h (human; oral, 30 mg, single dose).
For `CC(C)(Sc1ccncc1-c1ccc(C#N)c2ccccc12)C(=O)O`, the half-life was 10.9 h (male human; oral, 20 mg, single dose, fasted, healthy volunteers).
With `COc1cc(C(=O)NC2CCN(C)CC2)c(F)cc1Nc1ncc(C(F)(F)F)c(Oc2cccc3c2C(=O)N(C)C3)n1` the half-life was 21.5 h (human; oral, 50 mg, multiple doses, once daily, patients).
`COc1ccc([C@@H]2CN(C(=O)[C@@H](O)CO)C[C@@]2(C)[C@@H](C)O)cc1OC1CN(c2ccc(C)cn2)C1` has a half-life of 11.9 h (human; oral, 5 mg, single dose, healthy volunteers).
With `CC(C)n1cc(C#N)c2cc(-n3cc(C(=O)O)cn3)ccc21` the half-life was 11.9 h (male human; oral, 600 mg, single dose, fasted, healthy volunteers).
The half-life of `C[C@@H](Nc1cc(F)cc(F)c1)c1cc(C(=O)N(C)C)cc2c(=O)cc(N3CCOCC3)oc12` is reported as 3.33 h (human; oral, 120 mg, single dose, patients).
For `CS(=O)(=O)CCC#N`, the half-life was 24.7 h (human; oral, 1000 mg, multiple doses, once daily).
`c1cnc2ccc(Nc3nc(NC4CC4)c4nc[nH]c4n3)cc2c1` gave a half-life of 2.1 h (human; oral, 200 mg/m², patients).
`Cn1cc(-c2ccc(S(=O)(=O)[C@@H]3C[C@@H](C(=O)NC4(C#N)CC4)N(C(=O)C4(C(F)(F)F)CC4)C3)c(C(F)(F)F)c2)cn1` gave a half-life of 10.2 h (human; oral, 30 mg, single dose, fasted, healthy volunteers).
With `O=C(Nc1c(Cl)cncc1Cl)c1ccc(OC(F)F)c(OCC2CC2)c1` the half-life was 20.9 h (human; oral, 0.25 mg, single dose).
`CC(C)[C@](O)(c1ccc2cc(OC(F)F)c(OC(F)F)cc2c1)c1c[nH]nn1` gave a half-life of 6.8 h (female human; oral, 750 mg, single dose).
For `NS(=O)(=O)NCCNc1nonc1C(=NO)Nc1ccc(F)c(Br)c1`, the half-life was 3.3 h (human; oral, 100 mg, multiple doses, twice daily, steady state, patients).
The half-life of `CCNCCCNC/C=C\CNCCCNCC` is reported as 0.2 h (human; intravenous, 150 mg, patients, infusion).
`CC(C)(O)c1ccccc1-c1ccc2[nH]c(/C=C/c3ccc(C(F)(F)F)cc3)nc2c1` gave a half-life of 59.3 h (male human; oral, 15 mg, single dose, fasted, healthy volunteers).
